Test results: ChEMBL document CHEMBL3585348, “Armochaetoglobins A-J: Cytochalasan Alkaloids from Chaetomium globosum TW1-1, a Fungus Derived from the Terrestrial Arthropod Armadillidium vulgare” (J Nat Prod, 2015)

What was measured:
HL-60 = assay: Cytotoxicity against human HL60 cells assessed as cell viability after 48 hrs by MTS assay; assay type: functional, cell-based; conditions: HL-60, 48 h
Summary of the method: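 HL-60 suspension cells grown in DMEM or RPMI1640 with 10% FBS at 37 °C in 5% CO2, seeded at 1 × 10^5 cells/mL just before dosing. Exposure was 48 h, in triplicate, at 0.0625–40 μM (five concentrations), with cisplatin and paclitaxel controls. MTS (5 mg/mL) was added for 4 h at 37 °C, followed by 10% SDS lysis and OD at 595 nm.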

SMMC-7721 = assay: Cytotoxicity against human SMMC7721 cells assessed as cell viability after 48 hrs by MTS assay; assay type: functional, cell-based; conditions: SMMC-7721, 48 h
Summary of the method: (§1)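 Adherent cells grown in DMEM or RPMI1640 with 10% FBS at 37 °C in 5% CO2, seeded in 96-well plates, and left to adhere 12 h. Compounds were added at 0.0625, 0.32, 1.6, 8 and 40 μM for 48 h, in triplicate, with cisplatin and paclitaxel as positive controls. MTS (5 mg/mL) was added for 4 h at 37 °C, cells lysed in 10% SDS, and OD read at 595 nm.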

A549 = assay: Cytotoxicity against human A549 cells assessed as cell viability after 48 hrs by MTS assay; assay type: functional, cell-based; conditions: A549, 48 h; summary of the method: as §1
MCF7 = assay: Cytotoxicity against human MCF7 cells assessed as cell viability after 48 hrs by MTS assay; assay type: functional, cell-based; conditions: MCF7, 48 h; summary of the method: as §1
SW480 = assay: Cytotoxicity against human SW480 cells assessed as cell viability after 48 hrs by MTS assay; assay type: functional, cell-based; conditions: SW480, 48 h; summary of the method: as §1
[1] = Cytotoxicity against human BEAS2B cells assessed as cell viability after 48 hrs by MTS assay; assay type: cell-based; conditions: BEAS-2B
Summary of the method: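 Noncancerous human bronchial epithelial BEAS-2B cells grown in DMEM or RPMI1640 with 10% FBS at 37 °C in 5% CO2, seeded in 96-well plates and allowed 12 h to adhere before compound addition. Viability was read after adding MTS (5 mg/mL) for 4 h at 37 °C, lysing in 10% SDS, and measuring formazan OD at 595 nm.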

Compound | IC50 (HL-60) [µM] | IC50 (SMMC-7721) [µM] | IC50 (A549) [µM] | IC50 (MCF7) [µM] | IC50 (SW480) [µM] | IC50 [1] [µM]
CC(=O)O[C@H]1C(=O)[C@@]2(C)[C@H]([C@H](OC(=O)c3ccccc3)[C@]3(O)C[C@H](OC(=O)[C@H](O)[C@@H](NC(=O)c4ccccc4)c4ccccc4)C(C)=C1C3(C)C)[C@]1(OC(C)=O)CO[C@@H]1C[C@@H]2O [PACLITAXEL] | < 0.008 | < 0.008 | < 0.008 | < 0.008 | < 0.008 | 0.58
C/C1=C\[C@@H](C)C/C=C/[C@H]2C=C(CO)[C@@H](C)[C@H]3[C@H](Cc4c[nH]c5ccccc45)NC(=O)[C@]32C(=O)/C=C/C(=O)[C@@H]1O | 3.31 | 9.83 | 8.01 | 4.06 | 3.9 | 3.34
C/C1=C\[C@@H](C)C/C=C/[C@H]2C=C(CO)[C@@H](C)[C@H]3[C@H](Cc4c[nH]c5ccccc45)NC(=O)[C@]32C(=O)CCC(=O)C1 | > 40 | > 40 | > 40 | > 40 | > 40 | > 40
CC1=C[C@@H]2/C=C/C[C@H](C)/C=C(\C)[C@@H](O)[C@@H](O)CCC(=O)[C@]23C(=O)N[C@@H](Cc2c[nH]c4ccccc24)[C@@H]3[C@@H]1C | > 40 | > 40 | > 40 | > 40 | > 40 | > 40
C/C(C=O)=C\C(C)C/C=C/[C@H]1[C@@H]2O[C@]2(C)[C@@H](C)[C@H]2[C@H](Cc3c[nH]c4ccccc34)NC(=O)[C@]21C(=O)CCC(=O)O (stereo not given in full) | > 40 | 25 | > 40 | > 40 | > 40 | > 40
COC(=O)CCC(=O)[C@@]12C(=O)N[C@@H](Cc3c[nH]c4ccccc34)[C@@H]1[C@H](C)[C@@]1(C)O[C@H]1[C@@H]2/C=C/CC(C)/C=C(\C)C=O (stereo not given in full) | 14 | 10.8 | 19.8 | 22.7 | 38.2 | 5.68
C/C1=C\[C@@H](C)C/C=C/[C@H]2[C@H](O)[C@@]3(C)O[C@@]4(Cc5c[nH]c6ccccc56)NC(=O)[C@]2(C(=O)CCC(=O)C1=O)[C@H]4[C@@H]3C | 18.2 | 17.4 | 17.7 | 19.1 | 35.3 | 16.6
C/C(C=O)=C\C(C)C/C=C/[C@H]1[C@@H]2O[C@]2(C)[C@@H](C)[C@H]2[C@H](Cc3c[nH]c4ccccc34)NC(=O)[C@]21C(=O)CCCO (stereo not given in full) | 11.9 | 10.6 | 16.3 | > 40 | > 40 | 15.5
CC1=C[C@@H]2/C=C/C[C@H](C)/C=C(\C)C(=O)[C@@H](O)CCC(=O)[C@]23C(=O)N[C@@H](Cc2c[nH]c4ccccc24)[C@@H]3[C@@H]1C | 12.6 | 13.8 | 14.3 | 14.8 | 20.6 | 16
C/C(=C\C(C)C/C=C/[C@H]1[C@@H]2O[C@]2(C)[C@@H](C)[C@H]2[C@H](Cc3c[nH]c4ccccc34)NC(=O)[C@]21C(=O)CCCO)CO (stereo not given in full) | 16.5 | 19.4 | 30.9 | > 40 | > 40 | 23.1
